We go through 97 compounds from ChEMBL document CHEMBL4513216, “Probing the Open Global Health Chemical Diversity Library for Multistage-Active Starting Points for Next-Generation Antimalarials” (ACS Infect Dis, 2020).

The nature of this data set: Toxicity liver stage against HepG2, at 10uM. Also noted: test concentration 10 uM, cell line HepG2-A16-CD81EGFP. To be noted: human, HepG2-A16-CD81EGFP cells; read-out: INHIBITION
It is filed as cell-based. The procedure, abridged:
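Uninfected HepG2-A16-CD81EGFP cells, 3 × 10^3 per well, 1536-well, plated on prespotted compound at 10 μM final, parasite-free screening media added to match infected plates; puromycin 10 μM positive, DMSO 0.5% negative; run in parallel with 48 h PbLuc assay at 37 °C, 5% CO2; viability by CellTiter-Glo luminescence, normalized to controls.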
For the compound `Cc1ccc(NC(=O)c2cc(S(=O)(=O)N3CCCCC3)c[nH]2)cc1F`, the cytotoxicity at 10 µM is 1.26%.

As to `CC(C)(C)C(=O)NC[C@H]1Cn2c(-c3ccccc3)cnc2CO1`, the cytotoxicity at 10 µM is -3.69%.

With `Cc1n[nH]c2nc(-c3ccccc3O)cc(C(=O)O)c12`, the cytotoxicity at 10 µM was -1.55%.

Take `CN1CCCCC12CCN(c1nncs1)C2` (configuration not stated): the cytotoxicity at 10 µM turned out to be 7.1%.

Turning to `O=C(c1ncn2c1CNS(=O)(=O)c1ccccc1-2)N1CCCCC1`, the cytotoxicity at 10 µM stood at 9.52%.

As to `Cc1cnc(N2CCC3(CC2)CC3CNC(=O)N(C)C)nc1` (configuration not stated), the cytotoxicity at 10 µM stood at 8.82%.

For the compound `COCC1CN(Cc2ccoc2)Cc2cn(C)nc21` (configuration not stated), the cytotoxicity at 10 µM came to 7.55%.

As for `CO[C@H]1CCN(S(=O)(=O)c2cn(C)cn2)[C@H]1Cc1ccncc1`, the cytotoxicity at 10 µM was 9.43%.

With `CN(C)C(=O)N1CCN(C)c2ncccc2C1`, the cytotoxicity at 10 µM is -4.14%.

Regarding `O=C1COc2ccc(S(=O)(=O)NC3CC3)c3c2N1CCC3`, the cytotoxicity at 10 µM was -16.7%.

With `Cc1nn(Cc2ccc(C(=O)NC3CCS(=O)(=O)C3)cc2)c(C)c1Br` (configuration not stated), the cytotoxicity at 10 µM is -3.71%.

As to `CCN(CC)C(=O)c1nnsc1-c1ccccc1`, the cytotoxicity at 10 µM was found to be 1.88%.

For the compound `O=C(CCn1ccnc1)N1CC[C@H](Oc2cccc(F)c2)[C@@H](O)CC1`, the cytotoxicity at 10 µM is -1.83%.

Turning to `CC(C)NC(=O)[C@@H]1CN(C(=O)C2CC2)C[C@]12Cc1ccccc1C(=O)N2`, the cytotoxicity at 10 µM was found to be 1.48%.

As for `CN(C)c1ncc(I)c(C2CCCN2S(C)(=O)=O)n1` (configuration not stated), the cytotoxicity at 10 µM stood at 3.8%.

Consider `Cc1ccc(CC(=O)N2CCOC(c3ncc(CN(C)C)[nH]3)C2)s1` (configuration not stated), for which the cytotoxicity at 10 µM is -3.47%.

For the compound `Cc1nn(C)cc1-c1cc(C(=O)N2CCc3ncc(Cl)cc3C2)on1`, the cytotoxicity at 10 µM is -4.96%.

With `Cc1noc(C)c1CCC(=O)N[C@@H]1CC[C@@H](Oc2cccnc2)[C@@H]1O`, the cytotoxicity at 10 µM was -2.62%.

`CC(C)N(C(=O)c1ccnc(OCC(F)(F)F)c1)c1cccnc1`: the cytotoxicity at 10 µM is 8.05%.

Turning to `Cc1nc2cc(NCc3cnn(C)c3)ccc2n1C`, the cytotoxicity at 10 µM turned out to be 13.1%.

As to `N#Cc1cccc(CN2CCCC2Cn2cncn2)c1` (configuration not stated), the cytotoxicity at 10 µM is 3.15%.

Turning to `CCC1(CC)CC(=O)N(CC(O)c2ccc(Cl)cc2)C1=O` (configuration not stated), the cytotoxicity at 10 µM was determined as 4.06%.

As for `CC(C)c1noc(CCNC(=O)NCC2COc3ccccc3O2)n1` (configuration not stated), the cytotoxicity at 10 µM is 1.03%.

As for `COC(=O)c1ccc(N(C(=O)c2ccncc2)C(C)C)c(C)c1`, the cytotoxicity at 10 µM was determined as 0.503%.

In the case of `Cc1noc(CCCC(=O)NCCc2cc3ccccc3[nH]2)n1`, the cytotoxicity at 10 µM turned out to be 1.38%.

As for `COC(=O)NCC(=O)NC1(C)CCc2ccccc2C1` (configuration not stated), the cytotoxicity at 10 µM stood at 4.29%.

`COC1CCN(c2ccc(F)cc2CN(C)C(C)C(N)=O)CC1` (configuration not stated): the cytotoxicity at 10 µM amounted to 9.13%.

Take `CCc1ccc(C(COC)NC(=O)c2ccsc2)o1` (configuration not stated): the cytotoxicity at 10 µM amounted to 1.57%.

For `COC(=O)c1ccc(Cn2nc(C)cc2C)c(OC)c1`, the cytotoxicity at 10 µM came out at 10.7%.

Take `COCCS(=O)(=O)NC(=O)c1nnn(-c2ccc(F)cc2)c1C1CC1`: the cytotoxicity at 10 µM came out at 0.188%.

On to `O=C(NCc1ccc(CN2CCCCC2)cc1)Nc1cccnc1`, for which the cytotoxicity at 10 µM worked out at 74.5%.

As to `COc1cc(C)nc(N2CCN(C(=O)CCc3ccncc3)CC2)n1`, the cytotoxicity at 10 µM was -5%.

For `Cc1nn(CC(=O)N2CCCN(c3cccnn3)CC2)c(C)c1Cl`, the cytotoxicity at 10 µM is -1.2%.

As to `O=C(CCC(=O)N1CCCC1c1ccsc1)N1CCOCC1` (configuration not stated), the cytotoxicity at 10 µM is -10.2%.

Regarding `COc1c(C2CCCN2C(=O)c2ccco2)c(C)nn1C` (configuration not stated), the cytotoxicity at 10 µM is -1.68%.

Regarding `CCCN(C(=O)c1cnns1)C1CCCN(Cc2ccccc2)C1` (configuration not stated), the cytotoxicity at 10 µM is -4.35%.

Take `Cc1nc(NC(=O)N[C@H](CO)c2ccccc2)sc1C`: the cytotoxicity at 10 µM was -7.32%.

Turning to `COC(=O)c1ccc(OCCn2cnc(C#N)n2)cc1`, the cytotoxicity at 10 µM was -2.01%.

Turning to `CN1CCN(C)C(CNc2c(C#N)cnc3ccc(Cl)cc23)C1` (configuration not stated), the cytotoxicity at 10 µM is -4.58%.

Turning to `Cc1nc(S(=O)(=O)CCn2cccn2)n(C2CCCCC2)c1C`, the cytotoxicity at 10 µM was -5.58%.

Turning to `COc1cccc(CNc2nnc(C(C)(C)C)o2)c1OC`, the cytotoxicity at 10 µM is -0.508%.

Turning to `OC1(CNC2CCN(c3ccccn3)CC2)CCc2ccccc21` (configuration not stated), the cytotoxicity at 10 µM is -3.48%.

On to `CC(NC1(CNC(=O)Cn2cccn2)CCOCC1)c1ccccc1` (configuration not stated), for which the cytotoxicity at 10 µM was -3.07%.

`OC(CN(Cc1ccccc1)Cc1ccncc1)c1cccs1` (configuration not stated): the cytotoxicity at 10 µM is -3.65%.

For `COc1ccc(C(=O)NS(=O)(=O)c2cncc(Br)c2)cc1OC`, the cytotoxicity at 10 µM amounted to 4.36%.

As for `CC(NC(=O)CCCOc1ccccc1Cl)c1ccncc1` (configuration not stated), the cytotoxicity at 10 µM is -13%.

As to `CCC(NC1CCN(C(=O)c2ccccc2)CC1)c1cccs1` (configuration not stated), the cytotoxicity at 10 µM was -2.62%.

For `Cc1nn(C)c2ncnc(NCC(O)CN3CCCCC3)c12` (configuration not stated), the cytotoxicity at 10 µM came to 1.2%.

`CC(=O)N1CCOC(Cc2cccc(C(F)(F)F)c2)C1` (configuration not stated): the cytotoxicity at 10 µM was -6.64%.

With `C[C@@H]1CN(C2CCN(c3ccccc3F)CC2)CC[C@]1(C)O`, the cytotoxicity at 10 µM was -5.32%.

For `CN(CC1(O)CCCN(Cc2cccc(F)c2F)C1=O)C1CCCCC1` (configuration not stated), the cytotoxicity at 10 µM is -11.1%.

For the compound `Cc1ccsc1[C@@H]1CCN(C(=O)CCC(=O)c2ccccc2)C[C@H]1O`, the cytotoxicity at 10 µM came to 3.52%.

Consider `CCn1c(C)nnc1SCCn1cc(-c2ncc[nH]2)nn1`, for which the cytotoxicity at 10 µM was -6.99%.

As for `CCc1ccc2nc(-c3cnn(C)c3)cc(C(=O)N3CCCC3)c2c1`, the cytotoxicity at 10 µM worked out at 0.753%.

With `CCc1ncc(S(C)(=O)=O)c(C2CCCNC2)n1` (configuration not stated), the cytotoxicity at 10 µM is -14.2%.

`C[C@@H]1CN(CCCOc2ccc(F)cc2)CC[C@@]1(O)C1CCOCC1`: the cytotoxicity at 10 µM is -8.01%.

Turning to `COCCNS(=O)(=O)c1cccc2c1CN(C(=O)c1cc(C)on1)CC2`, the cytotoxicity at 10 µM was found to be 1.63%.

With `Cc1c(C(C)N)cnn1-c1cccc2ccccc12` (configuration not stated), the cytotoxicity at 10 µM was 10.7%.

Turning to `CCc1oc(C(=O)NC(C)c2ncn[nH]2)cc1CN1CCCC1` (configuration not stated), the cytotoxicity at 10 µM is -5.92%.

As to `COCCn1ccnc1C1CCN(C(=O)CSc2nnc(C)o2)CC1`, the cytotoxicity at 10 µM is -11.5%.

Turning to `CC1CCCCN1C1CN(c2nc(C3CCCC3)nc3c2cnn3C)C1` (configuration not stated), the cytotoxicity at 10 µM was -0.699%.

With `O=C(O)C(c1ccc2c(c1)OCCO2)N1CCC(N2CCSCC2)CC1` (configuration not stated), the cytotoxicity at 10 µM was -1.1%.

As for `O=C(c1ccccc1-c1nc[nH]n1)N1CCOC(C(F)(F)F)C1` (configuration not stated), the cytotoxicity at 10 µM is -0.359%.

On to `Cc1ccc(Cl)c(CN2CCC3(CC2)C(C(=O)O)CC(=O)N3C)c1F` (configuration not stated), for which the cytotoxicity at 10 µM turned out to be 2.64%.

Take `O=C(NCCN1CCCCCC1)c1coc(COc2ccc(F)cc2)n1`: the cytotoxicity at 10 µM was -4.07%.

Take `Cc1nc(C)n(C2CCCN(C(=O)CCOCC(C)C)C2)n1` (configuration not stated): the cytotoxicity at 10 µM was -0.734%.

Take `Cc1nc(-c2ccccc2)n(CC(=O)NC2CCCC2)n1`: the cytotoxicity at 10 µM is -0.248%.

Regarding `COc1ccccc1CNC(=O)CNCCn1cc(C)cn1`, the cytotoxicity at 10 µM is -1.9%.

As to `O=C(CN1C=Nc2ccccc2S1(=O)=O)NCc1ccccc1`, the cytotoxicity at 10 µM was -3.95%.

On to `Cc1ccc(C(=O)NC2CCN(CC(=O)N(C)c3ccccc3)CC2)o1`, for which the cytotoxicity at 10 µM is -3.73%.

Consider `Cc1cnc2c(S(=O)(=O)NCC3CC3)cccc2c1`, for which the cytotoxicity at 10 µM is -2.87%.

Take `CCc1ncc2c(n1)CN(CC(=O)Nc1ccncc1)CC2`: the cytotoxicity at 10 µM was found to be 0.0264%.

As to `Cc1nccn1C1CCCN(C(=O)c2ccc3nnc(C)n3c2)C1` (configuration not stated), the cytotoxicity at 10 µM stood at 2.01%.

Consider `Cc1ccc(NC2CCN(C(=O)CCc3c(C)noc3C)CC2)nn1`, for which the cytotoxicity at 10 µM is -11.4%.

Regarding `Cc1nc(CN2CCC(N(C)Cc3nnc(C4CC4)n3C)C2)cs1` (configuration not stated), the cytotoxicity at 10 µM was -10.7%.

As to `Cc1nn(C)c(Cl)c1C1CCCN1C(=O)c1ccc2c(c1)COC2` (configuration not stated), the cytotoxicity at 10 µM is -16.1%.

With `COc1ccccc1CNC(C)c1ccc2[nH]c(=O)[nH]c2c1` (configuration not stated), the cytotoxicity at 10 µM was -18%.

Regarding `N#CC1(C(=O)N2CCCN(c3nccs3)CC2)CCCC1`, the cytotoxicity at 10 µM was -11.1%.

As for `COCCOc1cccc(CNCC2CN(C)CCO2)c1` (configuration not stated), the cytotoxicity at 10 µM was -14.8%.

Take `Fc1cccc(-c2nc(CN3CCCC3Cn3cncn3)co2)c1` (configuration not stated): the cytotoxicity at 10 µM is -5.61%.

On to `O=C(NCc1cccnc1N1CCCCC1)c1cccs1`, for which the cytotoxicity at 10 µM is -4.43%.

On to `O=C(NCc1cc[nH]n1)NCC(O)c1ccccc1F` (configuration not stated), for which the cytotoxicity at 10 µM is -17.1%.

Take `CC(Cn1ccnc1)NC(=O)N(C)Cc1ccc2c(c1)OCO2` (configuration not stated): the cytotoxicity at 10 µM was -16.1%.

For the compound `CCOc1c(Cl)cc(/C=C/c2ncc(C(=O)O)s2)cc1OC`, the cytotoxicity at 10 µM was determined as 3.91%.

With `O=C(COCc1ccccc1)N1CCCC1c1noc(C2CC2)n1` (configuration not stated), the cytotoxicity at 10 µM is -1.98%.

As for `Cc1nc(C2CCCN2C(=O)COCc2ccccc2)no1` (configuration not stated), the cytotoxicity at 10 µM was -2.66%.

For the compound `O=C(COc1cccc(Cl)c1)N1CCOCC1c1ncon1` (configuration not stated), the cytotoxicity at 10 µM was -12.3%.

With `Cc1csc(N2CCCN(C(=O)CCNc3ncccn3)CC2)n1`, the cytotoxicity at 10 µM is -10.5%.

`CC(C)(C)OC(=O)NCCNC(=O)c1ccc(-c2ccco2)[nH]c1=O`: the cytotoxicity at 10 µM is -13.1%.

Regarding `O=C(c1ccc2c(c1)OCCCO2)N1CCCC(n2cccn2)C1` (configuration not stated), the cytotoxicity at 10 µM is -15.6%.

On to `CC(NC(=O)Nc1cccnc1N1CCCC1)c1ccncc1` (configuration not stated), for which the cytotoxicity at 10 µM was -19.3%.

In the case of `Cc1ccc(N2CCCC(NCc3ccc4c(c3)CCO4)C2)nn1` (configuration not stated), the cytotoxicity at 10 µM is -16.1%.

As for `CO[C@@H]1CCN(Cc2cnn(C)c2)[C@@H]2CN(Cc3ccco3)C[C@@H]21`, the cytotoxicity at 10 µM was -12.5%.

Regarding `O=C(O)[C@]12CCCN(Cc3ccoc3)C[C@H]1CN(c1ncccn1)C2`, the cytotoxicity at 10 µM turned out to be 7.37%.

`COCCN1CCO[C@@H]2CN(C(=O)NCc3ccccc3)CC[C@@H]2C1`: the cytotoxicity at 10 µM is 3.23%.

As to `CN1CCC2(CCN(Cc3nccs3)CC2)C1=O`, the cytotoxicity at 10 µM is -3.03%.

Consider `COc1cccc(C(=O)N2C[C@@H]3CC[C@H]2CN(Cc2cscn2)C3)c1`, for which the cytotoxicity at 10 µM is 1.5%.
